Screening results: PubChem, several laboratories
Compounds with a hit are over-represented: about 1.8% of the library has one in this group of screens.
CAL PDZ FP-1: blocks peptide binding to human CAL PDZ domain | Q9HD26 | purified CAL PDZ, TMR-peptide fluorescence polarization, 1 h | inhibition, % at 20 µM | hit rate 0.02% among 330,000 | AID 504414;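 active = highest replicate inhibition of at least 40%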;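 also: plate controls were DMSO neutral control wells for no effect and unlabeled competitor peptide control wells for full effect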
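Material: tagged CAL PDZ protein CerCALP, purified; buffer or medium: sodium phosphate/NaCl buffer pH 7.4 with TCEP, IgG, Thesit; also added: fluorescent TMR peptide probe; schedule: 1 h incubation at room temperature before polarization reading; technique: fluorescence polarization from S- and P-plane intensities, G-factor corrected; control set: unlabelled peptide and DMSO controls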
GRK2 aptamer HTS: human GRK2 inhibition via aptamer displacement; P25098; bead flow cytometry, FAM-aptamer displacement from GRK2; inhibition of aptamer binding, % at 10 µM; hit rate 0.59% among 330,000; AID 488847;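 active = inhibition of aptamer binding above 40%, roughly 3 SD of noise, on plates passing a quality check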;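 also: median bead fluorescence of bound FAM aptamer so fluorescent compounds give negative values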
ARNT-TACC3 inh: disrupts binding between human ARNT and TACC3. Q9Y6A5. AlphaScreen His-ARNT PAS-B/GST-TACC3 binding, luminescence; TACC3 fragment carries E629A point mutation. inhibition, % at 9.99 µM. hit rate 0.66% among 390,000. AID 623870;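 active = mean inhibition of replicates at least 50% and at least half of replicates each reaching 50%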;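 also: 0% = complete ARNT plus TACC3 wells and 100% = ARNT alone without TACC3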
DDE Tn7 FP inh: disrupts Tn7 cyclic peptide binding to fibrin D-Dimer-E complex; P02675; FP displacement of FITC-Tn7 peptide from fibrin DD(E); 0% = median of compound wells per plate; inhibition, % at 8.3 µM; hit rate 0.13% among 370,000;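 active = inhibition above the mean of compounds falling within the control limits plus 3 SD of them, cut at about 14% in these data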;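 also: 0% = plate median of compound wells and 100% = 10 µM Aha-Tn7 peptide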
Target sequence (P02675 whole entry, looked up): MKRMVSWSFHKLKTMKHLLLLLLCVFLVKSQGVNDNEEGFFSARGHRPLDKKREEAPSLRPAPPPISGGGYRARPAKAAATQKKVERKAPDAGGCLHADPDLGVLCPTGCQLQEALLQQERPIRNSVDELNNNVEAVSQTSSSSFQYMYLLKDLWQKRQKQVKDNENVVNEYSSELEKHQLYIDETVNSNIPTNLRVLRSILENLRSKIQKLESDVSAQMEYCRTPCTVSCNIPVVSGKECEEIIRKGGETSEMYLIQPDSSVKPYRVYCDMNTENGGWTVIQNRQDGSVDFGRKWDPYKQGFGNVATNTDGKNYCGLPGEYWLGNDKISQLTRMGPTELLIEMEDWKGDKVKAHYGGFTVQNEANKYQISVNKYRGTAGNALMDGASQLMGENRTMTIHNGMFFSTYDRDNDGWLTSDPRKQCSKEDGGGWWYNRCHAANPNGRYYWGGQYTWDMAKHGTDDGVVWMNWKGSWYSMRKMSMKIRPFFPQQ
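assay system = human clot-derived fibrin DD(E) complex | quantity = Fibrin-DD(E) at 2 µM final | timing = 10 min preincubation, 3 h with tracer, room temperature | signal = fluorescence polarization | measure = percent inhibition | benchmarks = high control wells with 10 µM unlabelled Aha-Tn7 peptide (full inhibition) | replicates = singlicate testing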
DDE Tn6 FP inh: DD(E)-Tn6 binding inhibition, primary FP screen. AID 720509. P02675. Fibrin DD(E) TRITC-Tn6 fluorescence polarization displacement. hit rate 0.21% among 370,000. inhibition, % at 8.3 µM;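 active = inhibition above a per-campaign cutoff: mean of compounds within control limits plus 3 SD, cut at about 15% in these data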;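 also: 0% = median of all compound wells on the plate and 100% = blocking peptide control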
CAL PDZ FP-2: inhibitors of human CAL PDZ peptide binding. purified CAL PDZ, TMR-peptide fluorescence polarization, 1 h. inhibition, % at 24.9 µM. hit rate 0.92% among 300,000. Q9HD26;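 active = mean inhibition of at least 30% with at least half of replicates also reaching 30%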;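 also: 0% = DMSO neutral control and 100% = excess unlabeled competitor peptide PRC23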
GRK2 inh confirm: human GRK2 inhibition confirmation, cherry pick 1. shares compounds with GRK2 aptamer HTS. bead-bound GRK2, FAM-aptamer displacement, flow cytometry. aptamer displacement, % at 10 µM. hit rate 4% among 2,000. AID 504451;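 active = aptamer displacement above 40%, near three times the noise of non-fluorescent compounds, on plates passing quality checks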;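 also: negative values mostly reflect intrinsic compound fluorescence rather than true enhancement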
Aptamer quench: quenches fluorescent RNA aptamer, GRK2 hit artifact; shares compounds with GRK2 aptamer HTS; Fluorescent RNA aptamer beads, quenching, flow cytometry; stronger effect = higher value; fluorescence change (kMESF span), kMESF (no concentration beside the values); 110 tested, under 10 active; AID 504521;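 active = compounds whose bead fluorescence drops by more than 37 kMESF across the dose range, marking them as dye quenchers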
FAM quench CP1: quenches fluorescent RNA aptamer, GRK2 hit artifact; shares compounds with GRK2 aptamer HTS; Carboxyfluorescein RNA aptamer on beads, flow cytometry quenching; stronger effect = lower value; fluorescence response (% of DMSO), % at 10 µM; 2,000 tested, under 10 active;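 active = compounds that quench the bead-bound fluorescent RNA probe, cutting fluorescence to under half of the solvent control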;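 also: counterscreen run without GRK2 so only probe quenching by compound is measured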
An asterisk follows results filed as active; nt = no result given.

SMILES	CAL PDZ FP-1	GRK2 aptamer HTS	ARNT-TACC3 inh	DDE Tn7 FP inh	DDE Tn6 FP inh	CAL PDZ FP-2	GRK2 inh confirm	FAM quench CP1	others
COc1cc(/C=C/c2nc3ccccc3c(=O)n2-c2cccc(O)c2)ccc1O	0	1	-10	1	-8	-3	nt	nt
O=C(NCCN1CCC2(CC1)C(=O)NCN2c1ccccc1)c1cccc(F)c1	nt	nt	nt	0	2	nt	nt	nt
CCN1CCC2(CC1)NC(CO)(CO)CO2	-1	48*	-5	-4	-1	-4	-1	91
Cc1ccc2c(c1)NP(=S)(Oc1ccccc1)N2 (centres undefined)	0	nt	1	-5	1	-3	nt	nt
Cc1ccc2c(c1)C1CN(C)CCC1N2C(=O)/C=C/c1ccc2c(c1)OCO2 (centres undefined)	-3	64*	nt	0	-3	-4	-7	97
COC(=O)[C@@H]1[C@@H](CO)[C@@H]2Cn3c(ccc(/C=C/c4ccccc4)c3=O)[C@H]1N2C(=O)C1CCC1	nt	nt	-32	nt	nt	nt	nt	nt
O=c1[nH]c(=O)n(Cc2ccco2)c(O)c1C=NCc1ccco1	-2	10	-2	-2	12	1	nt	nt
COc1cc(/C=C/c2nc3ccccc3c(=O)n2-c2ccccc2O)ccc1O	1	48*	6	1	-3	-1	-42	106
Cc1ccc(OP2(=O)Nc3cc(C)c(C)cc3S2)cc1 (centres undefined)	-2	nt	46*	1	-10	0	nt	nt
N#Cc1cccc(-c2ccc([C@H]3[C@@H](CO)N4CCCCN(C(=O)Cc5ccncc5)C[C@@H]34)cc2)c1	nt	nt	13	nt	nt	nt	nt	nt
O=C(Cc1ccccn1)N1CCCCN2[C@@H](CO)[C@@H](c3ccc(-c4ccccc4F)cc3)[C@@H]2C1	nt	nt	4	nt	nt	nt	nt	nt
CC1(C)OC(c2ccccc2)=C/C(=C/C=C2C(=O)NC(=S)NC2=O)O1	nt	48*	nt	-21	-9	nt	22	107
CCOc1cc(C(=O)N2CCC3(CC2)OCCO3)cc(OCC)c1OCC	-1	62*	-11	nt	nt	nt	-2	105
CCCCC(=O)N/N=C/c1c(O)n(CCCC)c(=S)[nH]c1=O	-1	0	61*	-11	-6	nt	nt	nt
Cc1ccsc1C(=O)C1CCCN(Cc2cnc(N3CCOCC3)s2)C1 (centres undefined)	0	0	nt	6	1	-2	0	102
COC(=O)C1C(c2ccccc2)CC2CCC1N2C (centres undefined)	nt	nt	nt	-15	2	nt	nt	nt
COC(=O)[C@@H]1[C@@H](CO)[C@@H]2Cn3c(ccc(-c4ccccc4F)c3=O)[C@H]1N2CC1CCCC1	nt	nt	-3	nt	nt	nt	nt	nt
COC(=O)[C@H]1[C@H](CO)[C@H]2Cn3c(ccc(C4=CCCCC4)c3=O)[C@@H]1N2C(=O)CC1CC1	nt	nt	-8	nt	nt	nt	nt	nt
O=C(N/N=C/C1C(=O)NC(=S)N(c2ccccc2)C1=O)c1cc(Br)c(O)c(Br)c1 (centres undefined)	nt	5	65*	2	-9	4	nt	nt
CC(C(N)=O)N1CC(c2ccc(Cl)cc2)CC1=O (centres undefined)	0	50*	6	-6	-2	-4	1	98
CCCN1[C@@H]2Cn3c(ccc(-c4ccc(F)cc4)c3=O)[C@H]1[C@@H](C(=O)OC)[C@@H]2CO	nt	nt	-8	nt	nt	nt	nt	nt
CN(C)C1C(=O)C(C(N)=O)=C(O)C2(O)C(=O)C3=C(O)c4c(O)cccc4C(C)(O)C3CC12 (centres undefined)	1	0	4	nt	nt	-1	nt	nt
Cc1ccsc1C(=O)C1CCCN(Cc2cnc(N(C)C)s2)C1 (centres undefined)	nt	1	nt	nt	nt	nt	nt	nt
Cc1ccc2c(c1)C1CN(C)CCC1N2C(=O)COc1ccc(S(=O)(=O)N2CCOCC2)cc1 (centres undefined)	-2	0	-9	6	-1	-2	-3	102
N#Cc1ccc(-c2ccc([C@H]3[C@@H](CO)N4CCCCN(C(=O)Cc5ccccc5)C[C@@H]34)cc2)cc1	nt	nt	6	nt	nt	nt	nt	nt
SMILES	CAL PDZ FP-1	GRK2 aptamer HTS	ARNT-TACC3 inh	DDE Tn7 FP inh	DDE Tn6 FP inh	CAL PDZ FP-2	GRK2 inh confirm	FAM quench CP1	others
O=C(N/N=C/c1c(O)n(Cc2ccco2)c(=O)[nH]c1=O)c1ccccc1O	1	4	65*	2	3	6	nt	nt
CN1/C(=C\C=C2C(=O)NC(=S)NC2=O)C(C)(C)c2ccccc21	8	nt	5	-31	1	-2	nt	nt
Cc1cc(C(=O)N2CCC3(CC2)OCCO3)cs1	-1	4	-1	-6	-2	-4	nt	nt
CCC(=O)N1[C@@H]2c3ccc(-c4ccc(F)cc4)c(=O)n3C[C@H]1[C@H](CO)[C@H]2C(=O)OC	nt	nt	4	nt	nt	nt	nt	nt
CCCCC(=O)N/N=C/c1c(O)n(Cc2ccco2)c(=O)[nH]c1=O	0	5	72*	1	-2	-2	nt	nt
Cc1cc(N2CCNC[C@H]2C)ccc1N1CCN[C@H](C)C1	nt	nt	nt	-2	-7	nt	nt	nt
O=C(N/N=C/c1c(O)n(C2CCCCC2)c(=S)[nH]c1=O)c1ccccc1	-1	0	30	-3	0	0	nt	nt
O=c1[nH]c(=S)n(-c2ccccc2)c(O)c1C=NCCN1CCNCC1	-1	89*	1	1	7	-3	-1	99
CCCCC(=O)N/N=C/c1c(O)n(-c2cccc3ccccc23)c(=O)[nH]c1=O	0	0	61*	2	-2	5	nt	nt
CN1C2CCC1/C(=C/c1ccccn1)C(=O)/C2=C\c1ccccn1	-2	92*	1	13	6	0	2	110
COC(=O)[C@@H]1[C@@H](CO)[C@@H]2Cn3c(ccc(-c4ccncc4)c3=O)[C@H]1N2CCc1ccccc1	nt	nt	-5	nt	nt	nt	nt	nt
CN(C)[C@@H]1C(=O)C(C(N)=O)=C(O)[C@@]2(O)C(=O)C3=C(O)c4c(O)cccc4[C@@](C)(O)[C@H]3C[C@@H]12	nt	42*	nt	nt	nt	nt	nt	nt
Cn1ncnc2c(=O)n(C)c(=O)nc1-2	-3	61*	39	nt	nt	-3	73*	87	Aptamer quench=-1.8
CC(C)(C)C(=O)O[C@H]1CC[C@@]2(C)C(=CC(=O)C3C2CC[C@]2(C)C(=O)CCC32)C1 (some centres undefined)	0	1	-3	2	0	85*	nt	nt
CCCN1CCC2(CC1)NC(CO)(CO)CO2	-1	0	-2	5	7	-3	nt	nt
Cc1ccc2c(c1)C1CN(C)CCC1N2C(=O)Cc1cccs1 (centres undefined)	0	6	10	-1	1	-2	nt	nt
